According to ChEMBL document CHEMBL4834420, “Projected Dose Optimization of Amino- and Hydroxypyrrolidine Purine PI3Kδ Immunomodulators” (J Med Chem, 2021):
pIC50: −log10 of the molar value. Values after ≈ are worked out from the molar mass of the structure shown.

How the values were obtained:
[1] = target: Voltage-dependent L-type calcium channel subunit alpha-1C (Homo sapiens, UniProt Q13936); assay: Inhibition of Cav1.2 (unknown origin)
[2] = Inhibition of rat PI3Kdelta
[3] = Plasma clearance in Beagle dog at 0.25 mg/kg, iv or 0.5 mg/kg, po; format: ADME, organism-based, Canis lupus familiaris
[4] = target: ATP-dependent translocase ABCB1 (Homo sapiens, UniProt P08183); assay: Inhibition of PGP (unknown origin)
Sequence of ATP-dependent translocase ABCB1 (P08183 whole entry): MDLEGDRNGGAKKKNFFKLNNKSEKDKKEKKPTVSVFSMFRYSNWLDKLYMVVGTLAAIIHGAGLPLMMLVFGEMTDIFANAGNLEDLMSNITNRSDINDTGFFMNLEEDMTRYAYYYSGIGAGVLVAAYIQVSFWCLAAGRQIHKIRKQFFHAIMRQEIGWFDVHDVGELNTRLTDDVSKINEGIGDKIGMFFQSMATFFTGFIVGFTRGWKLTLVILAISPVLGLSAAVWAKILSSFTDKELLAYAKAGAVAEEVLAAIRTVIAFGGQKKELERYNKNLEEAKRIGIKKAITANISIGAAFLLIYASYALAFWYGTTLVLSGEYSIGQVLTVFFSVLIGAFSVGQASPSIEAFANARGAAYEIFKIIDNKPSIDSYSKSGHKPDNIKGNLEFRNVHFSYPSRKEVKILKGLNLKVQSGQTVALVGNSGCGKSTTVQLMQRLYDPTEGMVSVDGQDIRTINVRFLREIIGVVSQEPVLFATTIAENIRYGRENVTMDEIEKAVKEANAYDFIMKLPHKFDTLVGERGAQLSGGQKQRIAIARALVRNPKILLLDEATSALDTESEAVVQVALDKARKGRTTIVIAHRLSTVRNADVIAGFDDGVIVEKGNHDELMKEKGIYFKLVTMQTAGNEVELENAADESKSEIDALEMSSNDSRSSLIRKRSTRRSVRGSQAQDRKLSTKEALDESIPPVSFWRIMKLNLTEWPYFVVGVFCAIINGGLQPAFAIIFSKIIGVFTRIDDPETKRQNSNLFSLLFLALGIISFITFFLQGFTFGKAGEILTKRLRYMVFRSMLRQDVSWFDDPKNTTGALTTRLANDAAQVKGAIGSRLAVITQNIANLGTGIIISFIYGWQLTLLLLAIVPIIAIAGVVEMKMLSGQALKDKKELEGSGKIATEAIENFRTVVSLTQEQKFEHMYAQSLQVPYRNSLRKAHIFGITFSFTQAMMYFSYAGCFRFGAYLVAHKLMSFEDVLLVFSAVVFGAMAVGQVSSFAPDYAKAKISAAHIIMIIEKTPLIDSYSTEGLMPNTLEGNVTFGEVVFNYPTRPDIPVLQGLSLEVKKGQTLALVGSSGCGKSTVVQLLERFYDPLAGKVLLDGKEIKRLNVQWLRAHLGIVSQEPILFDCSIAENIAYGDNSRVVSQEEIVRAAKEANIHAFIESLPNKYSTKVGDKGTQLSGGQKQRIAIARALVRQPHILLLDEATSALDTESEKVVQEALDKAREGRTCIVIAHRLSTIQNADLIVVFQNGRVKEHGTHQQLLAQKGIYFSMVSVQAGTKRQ

[5] = AUC in C57BL/6 mouse at 100 mg/kg; format: ADME, organism-based; design: dose 100 mg/kg; conditions: in vivo
[6] = Unbound Cmax in C57BL/6 mouse at 100 mg/kg; format: ADME, organism-based; conditions: in vivo
How it was run: (§1)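 C57BL/6-Foxp3-GFP reporter mice were dosed at 30 and 100 mg/kg/day for up to 7 days, with exposure determined at 100 mg/kg. The unbound Cmax and trough values were derived from total plasma levels. Treg readout was bioluminescence imaging 10 min after 3 mg luciferin ip, reported as radiance in photons/s/cm²/steradian.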

[7] = target: Voltage-gated inwardly rectifying potassium channel KCNH2 (Homo sapiens, UniProt Q12809); assay: Inhibition of hERG (unknown origin)
Sequence of Voltage-gated inwardly rectifying potassium channel KCNH2 (Q12809 whole entry): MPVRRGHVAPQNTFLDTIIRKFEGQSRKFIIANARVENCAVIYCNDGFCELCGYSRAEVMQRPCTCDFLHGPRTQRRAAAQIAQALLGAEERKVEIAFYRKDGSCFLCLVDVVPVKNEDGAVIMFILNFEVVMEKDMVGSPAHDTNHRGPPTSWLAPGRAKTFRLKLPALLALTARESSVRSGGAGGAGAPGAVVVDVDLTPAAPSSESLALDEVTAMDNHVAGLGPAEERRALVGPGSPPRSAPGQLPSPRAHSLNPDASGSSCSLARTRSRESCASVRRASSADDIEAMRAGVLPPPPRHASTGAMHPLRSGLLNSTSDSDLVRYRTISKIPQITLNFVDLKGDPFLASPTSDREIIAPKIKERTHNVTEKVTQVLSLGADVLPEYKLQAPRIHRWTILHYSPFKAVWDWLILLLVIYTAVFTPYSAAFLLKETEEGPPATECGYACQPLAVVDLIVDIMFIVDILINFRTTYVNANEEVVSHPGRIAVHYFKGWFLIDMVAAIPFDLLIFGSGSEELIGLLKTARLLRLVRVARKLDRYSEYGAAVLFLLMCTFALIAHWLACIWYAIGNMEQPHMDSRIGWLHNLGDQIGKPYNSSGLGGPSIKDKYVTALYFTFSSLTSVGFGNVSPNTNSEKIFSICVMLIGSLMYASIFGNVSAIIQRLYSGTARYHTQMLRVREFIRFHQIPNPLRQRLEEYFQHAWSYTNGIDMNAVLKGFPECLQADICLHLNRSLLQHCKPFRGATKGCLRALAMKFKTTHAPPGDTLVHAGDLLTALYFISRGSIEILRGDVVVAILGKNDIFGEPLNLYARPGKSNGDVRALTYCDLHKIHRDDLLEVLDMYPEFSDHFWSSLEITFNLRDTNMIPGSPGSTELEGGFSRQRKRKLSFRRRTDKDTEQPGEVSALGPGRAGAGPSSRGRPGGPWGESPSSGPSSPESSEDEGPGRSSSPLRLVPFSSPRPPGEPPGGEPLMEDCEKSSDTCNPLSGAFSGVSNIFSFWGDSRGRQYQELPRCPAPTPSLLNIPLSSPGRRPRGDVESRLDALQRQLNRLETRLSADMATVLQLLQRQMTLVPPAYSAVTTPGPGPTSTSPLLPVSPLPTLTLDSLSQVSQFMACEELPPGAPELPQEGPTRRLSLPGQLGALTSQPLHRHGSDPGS

[8] = Half life in C57BL/6 mouse; format: ADME; conditions: in vivo
[9] = Half-life in Wistar Han rat; format: ADME; conditions: in vivo
Cytochrome P450 3A4 = Cytochrome P450 3A4 (Homo sapiens, UniProt P08684); assay: Inhibition of CYP3A4 (unknown origin); format: ADME
Sequence of Cytochrome P450 3A4 (P08684 whole entry): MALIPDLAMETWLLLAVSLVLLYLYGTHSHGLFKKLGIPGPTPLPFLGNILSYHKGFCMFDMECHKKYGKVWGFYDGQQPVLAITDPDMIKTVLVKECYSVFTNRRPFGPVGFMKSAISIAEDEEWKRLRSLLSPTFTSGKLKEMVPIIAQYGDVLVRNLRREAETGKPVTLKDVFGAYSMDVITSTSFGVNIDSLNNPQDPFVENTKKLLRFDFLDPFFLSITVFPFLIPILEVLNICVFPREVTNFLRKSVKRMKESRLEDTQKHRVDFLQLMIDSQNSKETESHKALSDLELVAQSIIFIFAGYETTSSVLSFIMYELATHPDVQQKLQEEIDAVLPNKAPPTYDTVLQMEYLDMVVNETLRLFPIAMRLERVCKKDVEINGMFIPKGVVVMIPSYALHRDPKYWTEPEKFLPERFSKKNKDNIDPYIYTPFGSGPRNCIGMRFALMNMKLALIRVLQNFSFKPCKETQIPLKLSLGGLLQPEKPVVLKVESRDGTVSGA

[10] = Solubility of the compound at pH 7.4; format: physicochemical; conditions: buffer
[11] = Lipophilicity, log D of the compound by HPLC analysis; format: physicochemical
[12] = Unbound trough plasma concentration C57BL/6 mouse at 100 mg/kg; format: ADME, organism-based; conditions: in vivo; how it was run: as §1
[13] = Intrinsic clearance in C57BL/6 mouse at 1 mg/kg, iv or 3 mg/kg, po; format: ADME, organism-based; conditions: in vivo
[14] = Half-life in Beagle dog; format: ADME, Canis lupus familiaris; conditions: in vivo
[15] = Unbound trough plasma concentration Brown Norway rat at 30 mg/kg, po; format: ADME, organism-based; conditions: in vivo
[16] = Protein binding in C57BL/6 mouse plasma; format: ADME, cell-free; conditions: read-out: PPB (converted)
[17] = Intrinsic clearance in human hepatocytes; format: ADME, cell-based, Hepatocyte
[18] = Plasma clearance in Wistar Han rat at 0.5 mg/kg, iv or 1 mg/kg, po; format: ADME, organism-based
[19] = Protein binding in human plasma; format: ADME, cell-free; conditions: read-out: PPB (converted)
[20] = Protein binding in Beagle dog plasma; format: ADME, cell-free, Canis lupus familiaris; conditions: read-out: PPB (converted)
[21] = Volume of distribution in C57BL/6 mouse; format: ADME; conditions: in vivo
[22] = target: T1, Phosphatidylinositol 4,5-bisphosphate 3-kinase catalytic subunit delta isoform (Homo sapiens, UniProt O00329); assay: Inhibition of PI3Kdelta in human Ramos cells assessed as reduction in anti-IgM-antibody-induced phosphorylation of AKT at Ser473 residue preincubated for 20 mins followed by anti-IgM antibody stimulation and measured after 30 mins by alphascreen assay; format: cell-based
T1 sequence (O00329 whole entry): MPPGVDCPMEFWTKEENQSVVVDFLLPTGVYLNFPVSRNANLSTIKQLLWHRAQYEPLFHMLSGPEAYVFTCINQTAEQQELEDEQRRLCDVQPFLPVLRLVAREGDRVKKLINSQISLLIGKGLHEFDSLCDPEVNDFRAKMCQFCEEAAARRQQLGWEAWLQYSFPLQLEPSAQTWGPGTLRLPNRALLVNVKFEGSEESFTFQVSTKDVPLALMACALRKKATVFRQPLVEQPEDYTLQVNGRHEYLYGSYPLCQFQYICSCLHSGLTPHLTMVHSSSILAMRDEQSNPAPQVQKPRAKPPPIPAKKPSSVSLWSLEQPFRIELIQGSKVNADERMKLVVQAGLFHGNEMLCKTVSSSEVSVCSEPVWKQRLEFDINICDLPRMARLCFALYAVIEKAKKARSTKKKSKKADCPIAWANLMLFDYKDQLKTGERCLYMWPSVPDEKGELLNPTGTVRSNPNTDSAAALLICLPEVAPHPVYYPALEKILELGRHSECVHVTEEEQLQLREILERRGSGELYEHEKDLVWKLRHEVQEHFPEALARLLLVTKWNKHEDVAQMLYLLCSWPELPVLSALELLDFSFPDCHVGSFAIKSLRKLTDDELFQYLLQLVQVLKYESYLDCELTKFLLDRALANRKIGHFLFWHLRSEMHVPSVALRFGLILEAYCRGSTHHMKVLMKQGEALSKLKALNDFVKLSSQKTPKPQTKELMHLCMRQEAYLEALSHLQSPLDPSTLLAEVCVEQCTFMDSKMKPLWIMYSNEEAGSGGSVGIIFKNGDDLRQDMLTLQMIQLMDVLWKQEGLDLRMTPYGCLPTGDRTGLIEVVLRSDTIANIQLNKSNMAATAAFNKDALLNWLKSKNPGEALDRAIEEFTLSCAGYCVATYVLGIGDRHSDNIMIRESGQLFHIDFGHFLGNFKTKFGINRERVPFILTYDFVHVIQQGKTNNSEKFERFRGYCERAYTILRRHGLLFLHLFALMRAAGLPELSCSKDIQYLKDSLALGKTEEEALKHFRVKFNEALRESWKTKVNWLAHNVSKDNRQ

[23] = Intrinsic clearance in dog hepatocytes; format: ADME, cell-based, Canis lupus familiaris, Hepatocyte; conditions: read-out: CLH
[24] = Oral bioavailability in Wistar Han rat; format: ADME, organism-based; conditions: in vivo
[25] = Unbound volume of distribution in C57BL/6 mouse; format: ADME; conditions: in vivo
[26] = target: T2, Solute carrier organic anion transporter family member 1B1 (Homo sapiens, UniProt Q9Y6L6); assay: Inhibition of OATP1B1 (unknown origin)
T2 sequence (Q9Y6L6 whole entry): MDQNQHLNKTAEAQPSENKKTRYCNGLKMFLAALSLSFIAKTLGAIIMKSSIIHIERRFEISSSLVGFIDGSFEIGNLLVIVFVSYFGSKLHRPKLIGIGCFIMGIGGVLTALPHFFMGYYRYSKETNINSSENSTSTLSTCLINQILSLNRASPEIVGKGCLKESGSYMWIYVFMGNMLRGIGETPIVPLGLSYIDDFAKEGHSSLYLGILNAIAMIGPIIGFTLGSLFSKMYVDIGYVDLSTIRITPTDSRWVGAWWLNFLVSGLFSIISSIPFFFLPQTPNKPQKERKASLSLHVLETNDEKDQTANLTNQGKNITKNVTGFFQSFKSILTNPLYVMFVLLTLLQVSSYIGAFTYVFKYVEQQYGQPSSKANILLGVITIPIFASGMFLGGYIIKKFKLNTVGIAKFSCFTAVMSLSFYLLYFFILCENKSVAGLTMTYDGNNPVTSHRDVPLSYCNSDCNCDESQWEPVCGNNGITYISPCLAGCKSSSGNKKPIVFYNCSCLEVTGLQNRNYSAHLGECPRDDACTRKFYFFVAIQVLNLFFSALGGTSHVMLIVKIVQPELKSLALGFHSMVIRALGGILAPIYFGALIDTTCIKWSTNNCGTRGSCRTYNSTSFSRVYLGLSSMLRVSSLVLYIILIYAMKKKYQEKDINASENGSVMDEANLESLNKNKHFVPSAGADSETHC

P-gp (MDR1) = assay: Efflux ratio of apparent permeability from basolateral to apical side over apical to basolateral side in dog MDCK2 cells expressing MDR1 PGP; format: ADME, cell-based, Canis lupus familiaris, MDCKII-MDR1; conditions: MDCK-MDR1

CCn1c(-c2cnc(C)nc2)nc2c(N[C@H]3CCN(C(=O)C4CC4)C3)ncnc21
pIC50 [1]: < 4.30 | pIC50 [2]: 8.18 | clearance [3]: 4.3 mL/min/kg | inhibition (INH) [4]: Not Active | AUC [5]: 133 µM·h | fCmax [6]: 16 µM | pIC50 [7]: < 4.30 | half-life [8]: 48 min | half-life [9]: 162 min | pIC50 (Cytochrome P450 3A4): < 4.30 | solubility [10]: 15 mg/mL (≈ 38.2 mM) | logD [11]: 0.8 | fCmin [12]: 52 nM | CL [13]: 10 mL/min/kg | half-life [14]: 258 min | fCmin [15]: 62 nM | fraction unbound [16]: 0.47 | CLint scaled [17]: < 2 mL/min/kg | clearance [18]: 8.1 mL/min/kg | fraction unbound [19]: 0.7 | fraction unbound [20]: 0.9 | Vd [21]: 0.2 L/kg | pIC50 [22]: 7.70 | CLint scaled [23]: < 2 mL/min/kg | bioavailability [24]: 55% | Vdu [25]: 0.4 L/kg | inhibition (INH) [26]: Not Active | efflux ratio (P-gp (MDR1)): 16
